The text below walks through data of ChEMBL document CHEMBL1157508, “Mollamides B and C, Cyclic hexapeptides from the indonesian tunicate Didemnum molle” (J Nat Prod, 2008).

In general, IC50 refers to the concentration that gives 50% inhibition. The IC90 is the point of the concentration-response curve where the effect stands at 90%. Low values mean an effect from little substance, high ones a need for much substance. As a reminder, the pEC50 is −log10 of the EC50, conventionally taken in molar units. Low readings indicate a large EC50, high ones a small EC50.

The subject of one assay is Leishmania donovani. Put plainly: Antileishmanial activity against Leishmania donovani. The format is functional, organism-based.
In assay [1] the test system is Mycobacterium intracellulare. Nature of the assay: Antimicrobial activity against Mycobacterium intracellular. The format is functional, organism-based.
The test system of another assay is Candida albicans. Put plainly: Antimicrobial activity against Candida albicans. Type of assay: functional, organism-based.
A further assay has as its system Staphylococcus aureus. Put plainly: Antimicrobial activity against methicillin-resistant Staphylococcus aureus. The format is functional, organism-based.
For assay [2], the system named is Plasmodium falciparum. Put plainly: Antimalarial activity against Plasmodium falciparum D6. Type of assay: functional, organism-based.
Assay [3] addresses T1, Prostaglandin G/H synthase 2 (Homo sapiens) (UniProt P35354).
T1 sequence (whole entry): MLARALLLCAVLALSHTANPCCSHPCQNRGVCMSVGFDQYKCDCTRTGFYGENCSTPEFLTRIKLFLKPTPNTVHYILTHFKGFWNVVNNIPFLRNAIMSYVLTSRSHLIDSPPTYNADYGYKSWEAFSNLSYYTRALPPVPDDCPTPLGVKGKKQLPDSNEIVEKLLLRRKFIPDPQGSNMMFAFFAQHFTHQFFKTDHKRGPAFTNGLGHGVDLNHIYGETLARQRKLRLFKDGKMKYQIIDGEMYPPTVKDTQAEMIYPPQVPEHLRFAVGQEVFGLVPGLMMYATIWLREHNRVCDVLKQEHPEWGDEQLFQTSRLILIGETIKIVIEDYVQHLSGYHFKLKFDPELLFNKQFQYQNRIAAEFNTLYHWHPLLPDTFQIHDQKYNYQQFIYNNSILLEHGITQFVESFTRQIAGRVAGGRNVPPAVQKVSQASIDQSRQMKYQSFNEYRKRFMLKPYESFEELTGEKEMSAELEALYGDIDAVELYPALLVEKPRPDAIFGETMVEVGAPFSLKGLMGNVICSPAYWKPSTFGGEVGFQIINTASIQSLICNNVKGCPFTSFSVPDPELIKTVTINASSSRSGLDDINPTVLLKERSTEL
Nature of the assay: Inhibition of COX2 in cell based assay.

The test system of a further assay is Nakaseomyces glabratus. Nature of the assay: Antimicrobial activity against Candida glabrata. The format is functional, organism-based.
The test system of another assay is Pichia kudriavzevii. Nature of the assay: Antimicrobial activity against Candida krusei. Type of assay: functional, organism-based.
In another assay the test system is Cryptococcus neoformans. Nature of the assay: Antimicrobial activity against Cryptococcus neoformans. The format is functional, organism-based.
For a further assay, the system named is Microglia. Put plainly: Antiinflammatory activity against rat neonatal microglia. Type of assay: functional.
Assay [4] has as its system Plasmodium falciparum. Nature of the assay: Antimalarial activity against Plasmodium falciparum W2. Type of assay: functional, organism-based.
Assay [5] deals with Human immunodeficiency virus 1. Nature of the assay: Antiviral activity against HIV1 infected in human PBMC. The format is functional, organism-based.
A short description of assay [6]: Cytotoxicity against human H125 cells assessed as zone differential value. Type of assay: functional. The method in brief: (§1)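 In vitro disk diffusion assay measuring differential cell killing across nine cell types: leukemias (murine L1210, human CCRF-CEM), solid tumors (murine colon 38, human HCT-116, H125, MCF-7, LNCaP), and murine and human normal hematopoietic progenitor cells (CFU-GM). The read-out is the zone differential between solid tumor, leukemia and normal cell colonies.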

A further assay has as its system L1210. Nature of the assay: Cytotoxicity against mouse L1210 cells assessed as zone differential value. The format is functional. The procedure, abridged:
as §1

A further assay relates to HCT-116. Put plainly: Cytotoxicity against human HCT116 cells assessed as zone differential value. Type of assay: functional. The procedure, abridged:
as §1

Assay [7] is described as follows: Cytotoxicity against mouse Colon38 cells assessed as zone differential value. The format is functional. The procedure, abridged: as §1

SMILES strings stand for the structures. pEC50: −log10 of the molar value. Values after ≈ are worked out from the molar mass of the structure shown. Active and inactive are the calls of the source. The calls are words filed in the database; no cut-off is given here. Numbered stars: 1 amine (or outer) side, 2 acyl side, 3 side chain; on linkers, the order of the positions; unused ones are H or OH. Square brackets hold non-standard residues; d marks the D form. Peptide text beside a SMILES is read from it. * marks the point of attachment. X1 = CC(C)[C@H](N[*:1])C1=N[C@H](C(=O)[*:2])CS1; Allyl(1,1-Me2) = C=CC(C)(C)*

Consider `C=CC(C)(C)O[C@H](C)[C@@H]1NC(=O)[C@@H]2CCCN2C(=O)[C@H](Cc2ccccc2)NC(=O)[C@H](C(C)C)NC(=O)[C@@H]2CSC(=N2)[C@H](C(C)C)NC1=O` [MOLLAMIDE B] (cyclo(FPT(Allyl(1,1-Me2))[X1]V)), for which the IC50 in the assay with Leishmania donovani turned out to be 18 µg/mL (≈ 25.8 µM); with Plasmodium falciparum [2], 2 µg/mL (≈ 2.87 µM); in the assay on Plasmodium falciparum [4], 2.1 µg/mL (≈ 3.01 µM). This compound also returned a 90% effect concentration (IC90) in the assay on Leishmania donovani of 35 µg/mL (≈ 50.2 µM). The result (in assay [1]; with Candida albicans; in the assay with Staphylococcus aureus; in assay [3]; in the assay with Nakaseomyces glabratus; in the assay on Pichia kudriavzevii) was inactive. The outcome in the assay with Cryptococcus neoformans and with Microglia was inactive. Besides, the negative-log EC50 (pEC50) in assay [5] is 4.31.

As for `C=CC(C)(C)OC[C@@H]1NC(=O)CNC(=O)[C@@H]2CCCN2C(=O)[C@H]([C@H](C)CC)NC(=O)c2csc(n2)[C@H](CC(C)C)NC1=O` [MOLLAMIDE C], the Activity in assay [6] is on record as 100; with L1210, 100; in the assay on HCT-116, 100; in assay [7], 250. Further, the result (in assay [3]; in the assay on Microglia) was inactive.
